From ChEMBL document CHEMBL1649383, “Mode of action of epoxyphomalins A and B and characterization of related metabolites from the marine-derived fungus Paraconiothyrium sp” (J Nat Prod, 2010)
In brackets after ≈: the same amount, converted by molar mass.

Tests used:
T-24 = assay: Cytotoxicity against human T24 cells at 10 ug/ml relative to control; assay type: functional
[1] = Cytotoxicity against human PXF 1752L cells at 0.01 ug/ml relative to control; assay type: functional
[2] = Cytotoxicity against human MEXF 394NL cells at 0.1 ug/ml relative to control; assay type: functional
[3] = Cytotoxicity against human RXF 393NL cells; assay type: functional, cell-based
Method in brief: (§1)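 Monolayer cell survival and proliferation assay run across a panel of 36 human tumor cell lines, with IC50 determined from the resulting growth data.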

CWR22R = assay: Cytotoxicity against human 22Rv1 cells at 0.01 ug/ml relative to control; assay type: functional
[4] = Cytotoxicity against human OVXF 1619L cells at 0.1 ug/ml relative to control; assay type: functional
[5] = Cytotoxicity against human BXF 1218L cells at 0.001 ug/ml relative to control; assay type: functional
PANC-1 [6] = assay: Cytotoxicity against human PANC1 cells at 0.1 ug/ml relative to control; assay type: functional
MCF7 [7] = assay: Cytotoxicity against human MCF7 cells at 0.1 ug/ml relative to control; assay type: functional
[8] = Cytotoxicity against human RXF 486L cells; assay type: functional, cell-based; method in brief: as §1
[9] = Cytotoxicity against human HNXF 536L cells at 0.001 ug/ml relative to control; assay type: functional
NCI-H460 [10] = assay: Cytotoxicity against human H460 cells; assay type: functional, cell-based
Method in brief: (§2)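 Monolayer cell survival and proliferation assay, run within a panel of 36 human tumor cell lines; IC50 determined per cell line.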

[11] = Cytotoxicity against human LXFA 289L cells; assay type: functional, cell-based
Method in brief: (§3)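 Monolayer cell survival and proliferation assay run across a panel of 36 human tumour cell lines; IC50 values determined.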

OVCAR-3 = assay: Cytotoxicity against human OVCAR3 cells at 0.01 ug/ml relative to control; assay type: functional
HT-29 = assay: Cytotoxicity against human HT-29 cells at 0.01 ug/ml relative to control; assay type: functional
PANC-1 [12] = assay: Cytotoxicity against human PANC1 cells at 1 ug/ml relative to control; assay type: functional
[13] = Cytotoxicity against human RXF 944L cells; assay type: functional, cell-based; method in brief: as §1
MCF7 [14] = assay: Cytotoxicity against human MCF7 cells at 10 ug/ml relative to control; assay type: functional
[15] = Cytotoxicity against human CNXF 498NL cells; assay type: functional, cell-based; method in brief: as §2
[16] = Cytotoxicity against human MEXF 520L cells at 0.01 ug/ml relative to control; assay type: functional
[17] = Cytotoxicity against human PC3M cells at 0.001 ug/ml relative to control; assay type: functional, PC-3M
[18] = Cytotoxicity against human UXF 1138L cells; assay type: functional, cell-based; method in brief: as §1
DU-145 [19] = assay: Cytotoxicity against human DU145 cells at 0.001 ug/ml relative to control; assay type: functional
[20] = Cytotoxicity against human CNXF 498NL cells at 10 ug/ml relative to control; assay type: functional
[21] = Cytotoxicity against human BXF 1218L cells at 10 ug/ml relative to control; assay type: functional
[22] = Cytotoxicity against human GXF251L cells at 0.1 ug/ml relative to control; assay type: functional
[23] = Cytotoxicity against human RXF 1781L cells; assay type: functional, cell-based; method in brief: as §1
[24] = Cytotoxicity against human OVXF 899L cells; assay type: functional, cell-based; method in brief: as §1
[25] = Cytotoxicity against human LXFA 289L cells at 0.001 ug/ml relative to control; assay type: functional
[26] = Cytotoxicity against human MEXF 462NL cells at 0.01 ug/ml relative to control; assay type: functional
[27] = Cytotoxicity against human PXF 1752L cells; assay type: functional, cell-based; method in brief: as §1
HCT-116 = assay: Cytotoxicity against human HCT116 cells; assay type: functional, cell-based; method in brief: as §2
[28] = Cytotoxicity against human OVXF 899L cells at 0.01 ug/ml relative to control; assay type: functional
[29] = Cytotoxicity against human OVXF 1619L cells at 0.001 ug/ml relative to control; assay type: functional
[30] = Cytotoxicity against human MEXF 394NL cells at 0.001 ug/ml relative to control; assay type: functional
NCI-H460 [31] = assay: Cytotoxicity against human H460 cells at 10 ug/ml relative to control; assay type: functional
[32] = Cytotoxicity against human PC3M cells at 0.01 ug/ml relative to control; assay type: functional, PC-3M
LNCaP [33] = assay: Cytotoxicity against human LNCAP cells; assay type: functional, cell-based; method in brief: as §3
[34] = Cytotoxicity against human LXFA 629L cells at 0.01 ug/ml relative to control; assay type: functional
[35] = Cytotoxicity against human MEXF 462NL cells at 0.1 ug/ml relative to control; assay type: functional
[36] = Cytotoxicity against human MAXF 401NL cells; assay type: functional, cell-based; method in brief: as §3
[37] = Cytotoxicity against human MEXF 520L cells at 0.1 ug/ml relative to control; assay type: functional
[38] = Cytotoxicity against human MEXF 276L cells at 0.001 ug/ml relative to control; assay type: functional, MEXF276L
[39] = Cytotoxicity against human MEXF 520L cells; assay type: functional, cell-based; method in brief: as §1
DU-145 [40] = assay: Cytotoxicity against human DU145 cells; assay type: functional, cell-based; method in brief: as §2
MCF7 [41] = assay: Cytotoxicity against human MCF7 cells; assay type: functional, cell-based; method in brief: as §3
[42] = Cytotoxicity against human LXFL 529L cells; assay type: functional, cell-based; method in brief: as §3
[43] = Cytotoxicity against human MEXF 520L cells at 10 ug/ml relative to control; assay type: functional
[44] = Cytotoxicity against human MEXF 462NL cells at 1 ug/ml relative to control; assay type: functional
[45] = Cytotoxicity against human MEXF 462NL cells at 0.001 ug/ml relative to control; assay type: functional
LNCaP [46] = assay: Cytotoxicity against human LNCAP cells at 0.01 ug/ml relative to control; assay type: functional
[47] = Cytotoxicity against human PXF 1752L cells at 0.001 ug/ml relative to control; assay type: functional
[48] = Cytotoxicity against human MEXF 394NL cells; assay type: functional, cell-based; method in brief: as §1

With `C=C1[C@@H](O)[C@H]2O[C@@]2(C[C@H]2C(C)=CC[C@H]3C(C)(C)CCC[C@]23C)[C@@H](O)[C@H]1O` [EPOXYPHOLAMIN D] the Activity (T-24) was 7%, the Activity [1] was 101% and the Activity [2] was 99%. The IC50 [3] was 11.8 µM, the IC70 [3] was 6.53 µg/mL (≈ 18 µM) and the IC90 [3] was 10 µg/mL (≈ 27.6 µM). The Activity (CWR22R) was 81%, the Activity [4] was 81% and the Activity [5] was 106%. For the same molecule, the Activity (PANC-1 [6]) was 97%, the Activity (MCF7 [7]) was 96% and the IC50 [8] was 7.67 µM. For the same molecule, the IC70 [8] was 5.27 µg/mL (≈ 14.5 µM), the IC90 [8] was 10 µg/mL (≈ 27.6 µM) and the Activity [9] was 79%. The IC50 (NCI-H460 [10]) was 7.48 µM, the IC70 (NCI-H460 [10]) was 4.73 µg/mL (≈ 13 µM) and the IC90 (NCI-H460 [10]) was 8.23 µg/mL (≈ 22.7 µM). It also gave an IC50 [11] of 18.5 µM, an IC70 [11] of 13.9 µg/mL (≈ 38.3 µM) and an IC90 [11] of 28.9 µg/mL (≈ 79.6 µM). For the same molecule, the Activity (OVCAR-3) was 98%, the Activity (HT-29) was 113% and the Activity (PANC-1 [12]) was 68%. The IC50 [13] was 10.8 µM, the IC70 [13] was 6.58 µg/mL (≈ 18.1 µM) and the IC90 [13] was 11.1 µg/mL (≈ 30.6 µM). The Activity (MCF7 [14]) was 5%, the IC50 [15] was 3.45 µM and the IC70 [15] was 3.09 µg/mL (≈ 8.53 µM). It also gave an IC90 [15] of 7.63 µg/mL (≈ 21 µM), an Activity [16] of 96% and an Activity [17] of 120%. For the same molecule, the IC50 [18] was 6.15 µM, the IC70 [18] was 4.64 µg/mL (≈ 12.8 µM) and the IC90 [18] was 9.64 µg/mL (≈ 26.6 µM). The Activity (DU-145 [19]) was 91%, the Activity [20] was 4% and the Activity [21] was 17%. The Activity [22] was 112%, the IC50 [23] was 11.8 µM and the IC70 [23] was 7.69 µg/mL (≈ 21.2 µM). For the same molecule, the IC90 [23] was 13.8 µg/mL (≈ 38 µM), the IC50 [24] was 8.19 µM and the IC70 [24] was 5.62 µg/mL (≈ 15.5 µM). For the same molecule, the IC90 [24] was 10.7 µg/mL (≈ 29.4 µM), the Activity [25] was 98% and the Activity [26] was 122%. The IC50 [27] was 2.29 µM, the IC70 [27] was 3.05 µg/mL (≈ 8.42 µM) and the IC90 [27] was 12.3 µg/mL (≈ 34 µM). The IC50 (HCT-116) was 7.7 µM, the IC70 (HCT-116) was 4.86 µg/mL (≈ 13.4 µM) and the IC90 (HCT-116) was 8.47 µg/mL (≈ 23.4 µM). For the same molecule, the Activity [28] was 104%, the Activity [29] was 122% and the Activity [30] was 97%. It also gave an Activity (NCI-H460 [31]) of 3%, an Activity [32] of 101% and an IC50 (LNCaP [33]) of 17 µM. The IC70 (LNCaP [33]) was 9.38 µg/mL (≈ 25.9 µM), the IC90 (LNCaP [33]) was 14.3 µg/mL (≈ 39.5 µM) and the Activity [34] was 87%. For the same molecule, the Activity [35] was 167%, the IC50 [36] was 2.57 µM and the IC70 [36] was 3.16 µg/mL (≈ 8.72 µM). It also gave an IC90 [36] of 11.4 µg/mL (≈ 31.3 µM), an Activity [37] of 92% and an Activity [38] of 98%. For the same molecule, the IC50 [39] was 7.67 µM, the IC70 [39] was 4.91 µg/mL (≈ 13.6 µM) and the IC90 [39] was 8.68 µg/mL (≈ 23.9 µM). It also gave an IC50 (DU-145 [40]) of 8.99 µM, an IC70 (DU-145 [40]) of 5.88 µg/mL (≈ 16.2 µM) and an IC90 (DU-145 [40]) of 10.6 µg/mL (≈ 29.3 µM). For the same molecule, the IC50 (MCF7 [41]) was 5.32 µM, the IC70 (MCF7 [41]) was 4.01 µg/mL (≈ 11.1 µM) and the IC90 (MCF7 [41]) was 8.33 µg/mL (≈ 23 µM). For the same molecule, the IC50 [42] was 8.58 µM, the IC70 [42] was 5.95 µg/mL (≈ 16.4 µM) and the IC90 [42] was 11.4 µg/mL (≈ 31.4 µM). It also gave an Activity [43] of 5%, an Activity [44] of 68% and an Activity [45] of 133%. It also gave an Activity (LNCaP [46]) of 111%, an Activity [47] of 95% and an IC50 [48] of 6.76 µM. For the same molecule, the IC70 [48] was 4.64 µg/mL (≈ 12.8 µM) and the IC90 [48] was 8.8 µg/mL (≈ 24.3 µM).
